≈ marks a conversion by molar mass, not a printed value. Non-standard residues stand in square brackets, D forms with d. Residues, ends and D or L forms follow the SMILES beside them. Orn = NCCC[C@H](N)C(=O)O
Legend:
Bacillus subtilis = assay: Antimicrobial activity against Bacillus subtilis DSM 347 after 22 hrs by resazurin dye based spectrophotometry; assay type: functional; settings: DSM 347, 22 h
How it was run: (§1)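 2-fold broth microdilution in Mueller–Hinton medium; peptide stocks 1024 μg/mL in 50% ethanol. Exponential-phase cultures diluted to OD550 0.2, then 1:100 (B. subtilis) or 1:1000 (E. coli), giving 5 × 10^5 CFU/mL per well. Incubated 22 h, 37 °C, static; then resazurin (0.2 mg/mL solution) added for 2 h at 37 °C, read visually and spectrophotometrically. Tested in both photoforms.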

HeLa = assay: Cytotoxicity against human HeLa cells assessed as reduction in cell viability after 24 hrs by MTT assay; assay type: functional, cell-based
How it was run: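 HeLa cells seeded at about 5 × 10^4 cells/mL in DMEM with 10% FBS, 2 mM glutamine, gentamicin; 24 h adaptation (37 °C, 5% CO2), then 24 h peptide exposure. MTT 4 h, formazan in DMSO read at 570 nm. 2-fold series 256–0.5 (open) or 512–1 μg/mL (closed), four repetitions; IC50 extrapolated from killing curves. Closed form handled in dim light.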

[1] = Hemolytic activity against human RBC assessed as hemolysis after 30 mins by colorimetric method; assay type: ADME, cell-based, Erythrocyte; settings: human red blood cells (erythrocytes)
How it was run: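 Human erythrocytes washed twice in isotonic 172 mM Tris-HCl, pH 7.6; peptides dissolved in DMSO, diluted in buffer, two independent 10-step 2-fold series from 256 or 192 μg/mL. HC50 extrapolated as 50% hemolysis concentration.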

[2] = Therapeutic index, ratio of HC50 for human RBC to MIC for Bacillus subtilis DSM 347; assay type: toxicity; settings: human red blood cells versus Bacillus subtilis DSM 347
How it was run: (§2)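 Ratio of HC50 (RBC) to HeLa IC50 or to MIC against B. subtilis or E. coli; values measured in mg/mL and recalculated to μM, 2-fold dilution without curve fitting, accuracy within a factor of 2.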

[3] = Selective ratio of HC50 for human RBC to IC50 for human HeLa cells; assay type: toxicity; settings: human red blood cells versus HeLa cells; how it was run: as §2
Escherichia coli = assay: Antimicrobial activity against Escherichia coli DSM 1103 after 22 hrs by resazurin dye based spectrophotometry; assay type: functional; settings: DSM 1103, 22 h; how it was run: as §1

| Structure (SMILES) | MIC (Bacillus subtilis) [µM] | IC50 (HeLa) [µM] | HC50 at 0.5 h [1] [nM] | selectivity ratio [2] | selectivity ratio [3] | MIC (Escherichia coli) [µM] |
| --- | --- | --- | --- | --- | --- | --- |
| Cc1sc2cc1C1=C(CCC1)c1cc(sc1C)C(=O)[C@H]1CCCN1C(=O)[C@H](CC(C)C)NC(=O)[C@H](CCCCN)NC(=O)[C@H](C(C)C)NC(=O)[C@H](CCCCN)NC(=O)[C@H](CC(C)C)NC(=O)[C@@H]1CCCN1C(=O)[C@@H](Cc1ccccc1)NC(=O)[C@H](C(C)C)NC(=O)[C@H](CCCCN)NC(=O)[C@H](CC(C)C)NC(=O)[C@H](CCCCN)NC(=O)[C@H](C(C)C)NC2=O | 9 (≈ 16 µg/mL) | 5 | < 1000 | 0.1 | 0.2 | 36 (≈ 64 µg/mL) |
| Cc1sc2cc1C1=C(CCC1)c1cc(sc1C)C(=O)[C@H]1CCCN1C(=O)[C@H](C(C)C)NC(=O)[C@H](CCCN)NC(=O)[C@H](C(C)C)NC(=O)[C@H](CCCn1cc(COCc3cn(CCC[C@H]4C(=O)N[C@@H](C(C)C)C(=O)N[C@@H](CCCN)C(=O)N[C@@H](C(C)C)C(=O)N5CCC[C@@H]5C(=O)c5cc(c(C)s5)C5=C(CCC5)c5cc(sc5C)C(=O)N[C@@H]([C@H](O)C(C)C)C(=O)N[C@@H](CCCN)C(=O)N[C@@H](C(C)C)C(=O)N[C@H](Cc5ccccc5)C(=O)N4C)nn3)nn1)N(C)C(=O)[C@@H](Cc1ccccc1)NC(=O)[C@H](C(C)C)NC(=O)[C@H](CCCN)NC(=O)[C@H]([C@H](O)C(C)C)NC2=O | 3 (≈ 8.32 µg/mL) | 24 | 1000 | 0.3 | – | 48 (≈ 133 µg/mL) |
| CC(C)C[C@@H]1NC(=O)[C@H](CCCN)NC(=O)[C@H](C(C)C)NC(=O)[C@@H]2CCCN2C(=O)[C@@H](Cc2ccccc2)NC(=O)[C@H](CC(C)C)NC(=O)[C@H](CCCN)NC(=O)[C@H](C(C)C)NC(=O)[C@@H]2CCCN2C(=O)[C@@H](Cc2ccccc2)NC1=O (cyclo(V[Orn]L[dF]PV[Orn]L[dF]P)) [listing 1 of 2 here] | 1.8 (≈ 2.05 µg/mL) | – | – | – | – | 28 (≈ 32 µg/mL) |
| CCCCN1C(=O)[C@@H](Cc2ccccc2)NC(=O)[C@H](CC(C)C)NC(=O)[C@H](CCCN)NC(=O)[C@H]([C@@H](C)CC)NC(=O)c2cc(c(C)s2)C2=C(CCC2)c2cc(sc2C)C(=O)[C@H]2CCCN2C(=O)[C@H](CC(C)C)NC(=O)[C@H](CCCN)NC(=O)[C@H]([C@@H](C)CC)NC(=O)[C@@H]1CC(C)C | 12 (≈ 16.6 µg/mL) | 4 | 3000 | 0.3 | 0.8 | 93 (≈ 128 µg/mL) |
| CC(C)C[C@@H]1NC(=O)[C@H](CCCN)NC(=O)[C@H](C(C)C)NC(=O)[C@@H]2CCCN2C(=O)[C@@H](Cc2ccccc2)NC(=O)[C@H](CC(C)C)NC(=O)[C@H](CCCN)NC(=O)[C@H](C(C)C)NC(=O)[C@@H]2CCCN2C(=O)[C@@H](Cc2ccccc2)NC1=O (cyclo(V[Orn]L[dF]PV[Orn]L[dF]P)) [listing 2 of 2 here] | – | 3.5 | 10500 | – | – | – |
| Cc1sc2cc1C1=C(CCC1)c1cc(sc1C)C(=O)[C@H]1CCCN1C(=O)[C@H](Cc1ccc(O)cc1)NC(=O)[C@H](CCCN)NC(=O)[C@H](C(C)C)NC(=O)[C@@H]1CCCN1C(=O)[C@@H](Cc1ccccc1)NC(=O)[C@H](Cc1ccc(O)cc1)NC(=O)[C@H](CCCN)NC(=O)[C@H](C(C)C)NC2=O | 4 (≈ 5.52 µg/mL) | 23 | 4000 | 1 | 0.2 | 92 (≈ 127 µg/mL) |
| Cc1sc2cc1C1=C(CCC1)c1cc(sc1C)C(=O)[C@H]1CCCN1C(=O)[C@H](C(C)C)NC(=O)[C@H](CCCN)NC(=O)[C@H](C(C)C)NC(=O)[C@@H]1CCCN1C(=O)[C@@H](Cc1ccccc1)NC(=O)[C@H](C(C)C)NC(=O)[C@H](CCCN)NC(=O)[C@H](CCCn1cc(COCc3cn(CCC[C@@H]4NC(=O)c5cc(c(C)s5)C5=C(CCC5)c5cc(sc5C)C(=O)[C@H]5CCCN5C(=O)[C@H](C(C)C)NC(=O)[C@H](CCCN)NC(=O)[C@H](C(C)C)NC(=O)[C@@H]5CCCN5C(=O)[C@@H](Cc5ccccc5)NC(=O)[C@H](C(C)C)NC(=O)[C@H](CCCN)NC4=O)nn3)nn1)NC2=O | 1 (≈ 2.68 µg/mL) | 23 | 1000 | 1 | – | 23 (≈ 61.7 µg/mL) |
